Rows were chosen to be rich in hits. Some 6.9% of all compounds tested hit in one or more screens of this group.
Ecoli tolC: growth inhibitors of E. coli BW25113 tolC mutant; OD615; growth inhibition, % at 10 µM (by protocol); 2.2% of 65,000 active; AID 573;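 active means growth inhibition at or above a cutoff equal to the mean over every tested compound plus 3 SD, cut at about 60% in these data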;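 further: growth measured after 20 h incubation at 37 °C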
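Doses: one dose of 10 µM final / Material: E. coli BW25113 ΔtolC::kan, tolC deletion mutant strain / Buffer or medium: LB with kanamycin 50 µg/mL / Evaluation: percent growth inhibition / Detection: optical density read at 615 nm / Incubation: 37 °C, 20 h exposure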
PostGolgi ctrl: growth of the yeast control strain, post-Golgi counter-screen; efflux-deficient yeast background strain, growth absorbance A615, 16 h; inhibition, % at 10 µM; 5% of 98,000 active; AID 738; in the data active means inhibition above about 30%
PostGolgi yeast: growth inhibition of a yeast mutant, post-Golgi transport screen; 0.9% of 98,000 active; post-Golgi transport phenotypic cell assay; inhibition, % at 10 µM; in the data active means inhibition above about 30%;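 further: yeast cells grown in 1536-well plates; yeast grown about 18 h at 30C before absorbance read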
Calb biofilm kill: kills Candida albicans biofilms | 0.14% of 85,000 active | inhibition, % at 6 µM | C. albicans biofilm + clotrimazole, Alamar Blue;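 active means inhibition above 20%; inactive means inhibition below 20%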;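 further: preformed 24 hr biofilms exposed to compound for 48 hr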
FAK blocker: inhibitors of human focal adhesion kinase; Q05397; biochemical FAK kinase activity assay; inhibition, %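 (tested at 7 µM)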; 0.84% of 97,000 active; AID 727
PTK2B oligo ant: blocks oligomerization of human Pyk2 in cells | z-score (the deposit names both 25 µM and 10 µM) | Q293 cells, Pyk2 FERM NanoBiT luminescence; stronger effect = lower value | Q14289 | 0.83% of 99,000 active;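 active means Z-score of -3 or lower, scaled per plate to the spread of control and sample wells; inactive means z-score above -3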;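 further: negative z-score means lost luminescence so less FERM oligomerization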
FAK inh conf: confirmation of human focal adhesion kinase (FAK) inhibitors; FAK kinase biochemical inhibition assay; 28% of 750 active; shares compounds with FAK blocker; inhibition, % at 7 µM
Numbers stand for hits; - = inactive; . = no result given. Unless noted, no stated cut-off is given here; in the data, active means inhibition above about 19%; inactive means the rest.

SMILES	Ecoli tolC	PostGolgi ctrl	PostGolgi yeast	Calb biofilm kill	FAK blocker	PTK2B oligo ant	others
NCC(CC(=O)O)C1CCCCC1 (configuration not stated)	.	-	-	-	-	-
O=C(CNC(=O)c1ccccc1)Nc1ccc(Br)cc1C(=O)c1ccccc1	.	30.8	-	.	-	-
CCCCn1c(NC(=O)c2ccco2)c(C(=O)OCC)c2nc3ccccc3nc21	-	-	-	-	27.3	-	FAK inh conf=-
CCCCn1c(NS(=O)(=O)c2ccc(C)cc2)c(C(=O)OCC)c2nc3ccccc3nc21	.	.	.	.	.	-
Cc1nn(C)c(C)c1P(=S)(c1c(C)nn(C)c1C)N(C)C	-	40.4	-	-	-	-
CCCCn1c(=O)c(C(=O)Nc2nc3ccccc3[nH]2)c(O)c2ccccc21	-	.	.	-	.	.
COC(=O)C1=Nc2ccccc2/C1=C\c1c(O)n(-c2ccc(OC)cc2)c(=O)[nH]c1=O	.	-	-	.	-	-
O=C(CNC(=O)OCc1ccccc1)Nc1ccc(Br)cc1C(=O)c1ccccc1	.	37.1	-	.	-	-
O=C(CN1CCCCC1)NCC(=O)Nc1ccc(Br)cc1C(=O)c1ccccc1	.	-	-	.	-	-
N=c1sc2c(n1Cc1ccccc1)CCCC2	-	-	-	-	-	-
CC(C)Cc1[nH]c(=O)c(C#N)c2c1CCC2	-	-	34.9	-	-	-
COC(=O)C1C2c3ccccc3OC1(C)N=c1s/c(=C/c3cnn(C)c3C)c(=O)n12 (configuration not stated)	-	47.8	-	-	-	-
COc1ccc(OCC(=O)Nc2ccc(Cl)cc2C(=O)c2ccccc2)cc1	.	-	-	.	25.0	-	FAK inh conf=-
COCCCN1CCN(c2nnc3n2-c2sc(Br)cc2C(c2ccccc2Cl)=NC3)CC1	.	-	-	.	-	-
CCCCCCCSc1cc(OC)c(CCNC)cc1OC	.	49.4	-	.	-	-
CC(=O)C1C2c3ccccc3OC1(C)N=c1s/c(=C/c3cnn(C)c3)c(=O)n12 (configuration not stated)	-	-	-	-	-	-
N=c1c2c(n(Cc3ccc(Cl)cc3Cl)c3c1CCC3)CCCC2	100.0	-	-	-	.	-
O=C(CCN1CCOCC1)NCC(=O)Nc1ccc(Br)cc1C(=O)c1ccccc1	-	-	-	-	-	-
FC(F)(F)c1ccc2c(c1)nnn2C1CCN(Cc2nnnn2Cc2ccccc2)CC1	63.5	-	-	-	.	-
COC(=O)c1ccc(-n2c(C)nc3ccccc3c2=O)cc1	.	-	-	-	-	-
C=CCn1c(O)c(C(C)=NCCN2CCOCC2)c(=O)[nH]c1=O	-	-	-	-	-	-
C[C@H]1CCCC(=O)CCC/C=C/c2cc(O)cc(O)c2C(=O)O1	-	-	-	-	35.3	.	FAK inh conf=30.7
Cc1ccc(Cn2nnnc2CN2CCC(n3nnc4cc(C(F)(F)F)ccc43)CC2)cc1	-	62.3	-	-	-	-

Screens (PubChem BioAssay)
